Measured values from ChEMBL document CHEMBL5096186, “Design, Synthesis, and Biological Evaluation of Novel Pyrimido[4,5-b]indole Derivatives Against Gram-Negative Multidrug-Resistant Pathogens” (J Med Chem, 2021).
Values after ≈ are worked out from the molar mass of the structure shown.

Columns and labels:
[1] = Metabolic stability in human liver microsome assessed as metabolic bioavailability at 0.1 uM in presence of NADPH incubated upto 60 mins by LC-MS/MS analysis; assay type: ADME; settings: liver microsomes
Method in brief: (§1)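 Compound at 0.1 μM final, in 0.01% DMSO with 0.005% BSA. Incubated with rat or human liver microsomes at 0.33 mg/mL in 0.1 M Tris-HCl, pH 7.4, with 5 mM MgCl₂ and 1 mM NADPH, at 37 °C. Samples at 0, 7, 17, 30 and 60 min quenched with cold methanol and analysed by LC-MS/MS. Half-life, Cl_int and MF% derived as previously described.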

Escherichia coli [2] = test: Antibacterial activity against ESBL-producing multidrug resistant Escherichia coli assessed as reduction in bacterial growth incubated for 18 to 20 hrs by CLSI based microdilution method; assay type: functional; settings: time 18-20 hrs
Method in brief: (§2)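 Broth microdilution per CLSI. Compounds dissolved in DMSO (levofloxacin and meropenem in water) as 64 μg/mL stock, then serial twofold dilutions in broth giving 64 to 0.008 μg/mL. […] Clinical isolates tested as several strains per group; racemic GP-1 served as positive control; values given as MIC ranges.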

Klebsiella pneumoniae [3] = test: Antibacterial activity agains wild type Klebsiella pneumoniae ATCC BAA-1705 assessed as reduction in bacterial growth incubated for 18 to 20 hrs by CLSI based microdilution method; assay type: functional; settings: time 18-20 hrs
Method in brief: (§3)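 CLSI broth microdilution. Compounds in DMSO (levofloxacin and meropenem in water), serial twofold dilutions in broth, 64 to 0.008 μg/mL. […] Results reported as MIC ranges across strains.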

[4] = target: Voltage-gated inwardly rectifying potassium channel KCNH2 (Homo sapiens, UniProt Q12809); test: Inhibition of hERG potassium channel assessed as […] at -80 mV holding potential incubated for 120 seconds by whole cell-automated voltage clamp analysis assay; assay type: toxicity
Method in brief: (§4)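 Automated whole-cell patch clamp, holding potential −80 mV. Voltage protocol applied every 20 s. Baseline set with external solution containing 0.1% DMSO and stabilised 3 min. Compound applied until steady state, at least 3 min, then washout. Maximum tested concentration 40 μM, or 3 μM for cisapride as positive control.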

Pseudomonas aeruginosa [5] = test: Antibacterial activity against wild type Pseudomonas aeruginosa ATCC 27853 assessed as reduction in bacterial growth incubated for 18 to 20 hrs by CLSI based microdilution method; assay type: functional; settings: time 18-20 hrs; method in brief: as §3
[6] = Elimination half life in Sprague-Dawley rat at 4 mg/kg, iv measured upto 24 hrs by LC-MS/MS analysis; assay type: ADME, organism-based; settings: in vivo, read-out: beta t1/2 (converted)
Method in brief: (§5)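 Male Sprague-Dawley rats, n = 3 per group, single intravenous dose. For 4 mg/kg: 180–280 g rats, vehicle 5% DMSO + 5% EtOH + 40% PEG300 + 50% saline, blood from the retrobulbar vein at 0.05–24 h. For 5 and 20 mg/kg: 180–300 g rats, vehicle 5% DMSO + 5% solutol + 90% saline, sampled at 0.083–24 h. Plasma quantified by LC/MS/MS. Parameters from mean plasma concentration by noncompartmental analysis; values are mean ± standard deviation.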

[7] = Metabolic stability in human liver microsome assessed as intrinsic clearance at 0.1 uM in presence of NADPH incubated upto 60 mins by LC-MS/MS analysis; assay type: ADME; settings: microsomes, 1 h; method in brief: as §1
[8] = Metabolic stability in rat liver microsome assessed as intrinsic clearance at 0.1 uM in presence of NADPH incubated upto 60 mins by LC-MS/MS analysis; assay type: ADME; settings: microsomes, 1 h; method in brief: as §1
[9] = AUC (0 to infinity) in Sprague-Dawley rat at 4 mg/kg, iv measured upto 24 hrs by LC-MS/MS analysis; assay type: ADME, organism-based; parameters: time < 24 hrs, dose 4 mg/kg, route iv; settings: in vivo; method in brief: as §5
Acinetobacter baumannii [10] = test: Antibacterial activity against wild type Acinetobacter baumannii NCTC 13304 assessed as reduction in bacterial growth incubated for 18 to 20 hrs by CLSI based microdilution method; assay type: functional; settings: time 18-20 hrs; method in brief: as §2
[11] = system: Staphylococcus epidermidis; test: Antibacterial activity against methicillin-sensitive Staphylococcus epidermidis strains 15 1 to 4 assessed as reduction in bacterial growth incubated for 18 to 20 hrs by CLSI based microdilution method; assay type: functional; settings: time 18-20 hrs; method in brief: as §2
[12] = Metabolic stability in human liver microsome assessed as elimination half life at 0.1 uM in presence of NADPH incubated upto 60 mins by LC-MS/MS analysis; assay type: ADME; settings: liver microsomes, read-out: beta t1/2; method in brief: as §1
[13] = target: hERG (KCNH2) potassium channel (Homo sapiens, UniProt Q12809); test: Inhibition of hERG potassium channel assessed as maximum inhibition rate at 40 uM at -80 mV holding potential incubated for 120 seconds by whole cell-automated voltage clamp analysis assay relative to control; assay type: toxicity; settings: time 120 sec; method in brief: as §4
[14] = Clearance in Sprague-Dawley rat at 4 mg/kg, iv measured upto 24 hrs by LC-MS/MS analysis; assay type: ADME, organism-based; settings: in vivo; method in brief: as §5
Staphylococcus aureus [15] = test: Antibacterial activity against methicillin-sensitive Staphylococcus aureus strains 15 1 to 4 assessed as reduction in bacterial growth incubated for 18 to 20 hrs by CLSI based microdilution method; assay type: functional; settings: time 18-20 hrs; method in brief: as §2
Pseudomonas aeruginosa [16] = test: Antibacterial activity against IMP4-producing multidrug resistant Pseudomonas aeruginosa assessed as reduction in bacterial growth incubated for 18 to 20 hrs by CLSI based microdilution method; assay type: functional; settings: time 18-20 hrs; method in brief: as §2
Escherichia coli [17] = test: Antibacterial activity against Escherichia coli ATCC 35218 strains 15 1 to 3 assessed as reduction in bacterial growth incubated for 18 to 20 hrs by CLSI based microdilution method; assay type: functional; settings: time 18-20 hrs; method in brief: as §3
Escherichia coli [18] = test: Antibacterial activity against multidrug resistant wild type Escherichia coli ATCC BAA-2340 assessed as reduction in bacterial growth incubated for 18 to 20 hrs by CLSI based microdilution method; assay type: functional; settings: time 18-20 hrs; method in brief: as §2
Acinetobacter baumannii [19] = test: Antibacterial activity agains OXA23-producing multidrug resistant Acinetobacter baumannii assessed as reduction in bacterial growth incubated for 18 to 20 hrs by CLSI based microdilution method; assay type: functional; settings: time 18-20 hrs; method in brief: as §2
Klebsiella pneumoniae [20] = test: Antibacterial activity agains wild type Klebsiella pneumoniae ATCC BAA-2470 assessed as reduction in bacterial growth incubated for 18 to 20 hrs by CLSI based microdilution method; assay type: functional; settings: time 18-20 hrs; method in brief: as §2
Klebsiella pneumoniae [21] = test: Antibacterial activity against KPC2-producing multidrug resistant Klebsiella pneumoniae assessed as reduction in bacterial growth incubated for 18 to 20 hrs by CLSI based microdilution method; assay type: functional; settings: time 18-20 hrs; method in brief: as §2
[22] = Metabolic stability in rat liver microsome assessed as elimination half life at 0.1 uM in presence of NADPH incubated upto 60 mins by LC-MS/MS analysis; assay type: ADME; settings: liver microsomes, read-out: beta t1/2; method in brief: as §1
[23] = Metabolic stability in rat liver microsome assessed as metabolic bioavailability at 0.1 uM in presence of NADPH incubated upto 60 mins by LC-MS/MS analysis; assay type: ADME; settings: liver microsomes; method in brief: as §1
[24] = Volume of distribution at the steady state in Sprague-Dawley rat at 4 mg/kg, iv measured upto 24 hrs by LC-MS/MS analysis; assay type: ADME, organism-based; settings: in vivo, read-out: Vdss; method in brief: as §5
Pseudomonas aeruginosa [25] = test: Antibacterial activity against multidrug resistant Pseudomonas aeruginosa strains 15 1 to 3 assessed as reduction in bacterial growth incubated for 18 to 20 hrs by CLSI based microdilution method; assay type: functional; settings: time 18-20 hrs; method in brief: as §2
Escherichia coli [26] = test: Antibacterial activity against ESBL-producing Escherichia coli ATCC 35218 strains 15 1 to 3 assessed as reduction in bacterial growth incubated for 18 to 20 hrs by CLSI based microdilution method; assay type: functional; settings: time 18-20 hrs; method in brief: as §3
Escherichia coli [27] = test: Antibacterial activity against multidrug resistant wild type Escherichia coli NCTC 13353 assessed as reduction in bacterial growth incubated for 18 to 20 hrs by CLSI based microdilution method; assay type: functional; settings: time 18-20 hrs; method in brief: as §2
[28] = MRT in Sprague-Dawley rat at 4 mg/kg, iv measured upto 24 hrs by LC-MS/MS analysis; assay type: ADME, organism-based; settings: in vivo; method in brief: as §5
Staphylococcus aureus [29] = test: Antibacterial activity against methicillin-resistant Staphylococcus aureus strains 15 1 to 4 assessed as reduction in bacterial growth incubated for 18 to 20 hrs by CLSI based microdilution method; assay type: functional; settings: time 18-20 hrs; method in brief: as §2
[30] = system: Staphylococcus epidermidis; test: Antibacterial activity against methicillin-resistant Staphylococcus epidermidis strains 15 1 to 4 assessed as reduction in bacterial growth incubated for 18 to 20 hrs by CLSI based microdilution method; assay type: functional; settings: time 18-20 hrs; method in brief: as §2

Voltage-gated inwardly rectifying potassium channel KCNH2, sequence (Q12809 whole entry): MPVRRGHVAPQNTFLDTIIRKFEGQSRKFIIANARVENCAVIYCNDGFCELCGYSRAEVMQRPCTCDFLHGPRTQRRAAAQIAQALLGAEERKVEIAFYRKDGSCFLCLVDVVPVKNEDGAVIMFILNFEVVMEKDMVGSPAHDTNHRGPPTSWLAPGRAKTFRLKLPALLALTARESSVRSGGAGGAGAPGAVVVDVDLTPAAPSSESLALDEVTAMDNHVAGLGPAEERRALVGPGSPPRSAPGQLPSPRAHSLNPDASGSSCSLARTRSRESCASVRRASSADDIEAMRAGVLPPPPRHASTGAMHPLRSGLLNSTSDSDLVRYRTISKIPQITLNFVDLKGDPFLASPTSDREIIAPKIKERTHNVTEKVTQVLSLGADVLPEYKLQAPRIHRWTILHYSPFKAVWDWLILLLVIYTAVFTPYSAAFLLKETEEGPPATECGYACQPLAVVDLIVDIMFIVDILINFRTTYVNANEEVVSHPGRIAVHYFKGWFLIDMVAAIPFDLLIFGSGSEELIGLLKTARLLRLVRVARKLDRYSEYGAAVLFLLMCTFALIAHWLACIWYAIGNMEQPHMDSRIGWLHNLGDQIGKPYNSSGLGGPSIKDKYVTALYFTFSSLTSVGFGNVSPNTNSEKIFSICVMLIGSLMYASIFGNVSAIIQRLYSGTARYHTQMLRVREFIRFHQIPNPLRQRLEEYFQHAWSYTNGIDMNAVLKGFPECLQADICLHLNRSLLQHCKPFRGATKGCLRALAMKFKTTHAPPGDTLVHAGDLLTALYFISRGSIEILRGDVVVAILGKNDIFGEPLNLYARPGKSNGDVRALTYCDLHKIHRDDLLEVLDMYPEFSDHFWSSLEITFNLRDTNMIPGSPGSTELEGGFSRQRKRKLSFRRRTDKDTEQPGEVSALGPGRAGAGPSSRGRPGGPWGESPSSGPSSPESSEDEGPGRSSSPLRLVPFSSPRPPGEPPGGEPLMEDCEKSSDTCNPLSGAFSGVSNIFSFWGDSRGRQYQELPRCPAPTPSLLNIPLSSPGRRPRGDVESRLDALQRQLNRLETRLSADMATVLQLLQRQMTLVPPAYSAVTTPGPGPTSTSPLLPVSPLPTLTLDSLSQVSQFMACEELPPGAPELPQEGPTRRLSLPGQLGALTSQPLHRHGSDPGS
hERG (KCNH2) potassium channel, sequence (Q12809 whole entry): as above

Structure (SMILES) | IC50 [4] [µM] | half-life [6] [h] | AUC(0-inf) [9] [ng·h/mL] | MIC [11] [µg/mL] | inhibition at 2 min, 40 µM [13] [%] | clearance [14] [mL/min/kg] | MIC (Staphylococcus aureus [15]) [µg/mL] | MIC (Escherichia coli [17]) [µg/mL] | Vd [24] [L/kg] | MIC (Pseudomonas aeruginosa [25]) [µg/mL] | MIC (Escherichia coli [26]) [µg/mL] | MRT [28] [h] | other results
CCC(CN)=C1CN(c2nc(Oc3cnc(C(C)O)nc3)nc3[nH]c4c(NC)cc(F)cc4c23)C1 (configuration not stated) | > 40 | 2.7 | 983 | < 0.008 | 36 | 71.5 | < 0.008 | 0.25 (≈ 0.522 µM) | 9.3 | 16 (≈ 33.4 µM) | 0.5 (≈ 1.04 µM) | 2.1 | Fh at 1 h, 0.1 µM [1]: 33.8%; MIC (Escherichia coli [2]): 0.5 µg/mL (≈ 1.04 µM); MIC (Klebsiella pneumoniae [3]): 8 µg/mL (≈ 16.7 µM); MIC (Pseudomonas aeruginosa [5]): 4 µg/mL (≈ 8.36 µM); CLH [7]: 38.4 mL/min/g; CLH [8]: 138.4 mL/min/g; MIC (Acinetobacter baumannii [10]): 0.5 µg/mL (≈ 1.04 µM); half-life at 0.1 µM [12]: 0.912 h; MIC (Pseudomonas aeruginosa [16]): > 8 µg/mL; MIC (Escherichia coli [18]): 1 µg/mL (≈ 2.09 µM); MIC (Acinetobacter baumannii [19]): 0.5 µg/mL (≈ 1.04 µM); MIC (Klebsiella pneumoniae [20]): 2 µg/mL (≈ 4.18 µM); MIC (Klebsiella pneumoniae [21]): 4 µg/mL (≈ 8.36 µM); half-life at 0.1 µM [22]: 0.253 h; Fh at 1 h, 0.1 µM [23]: 24.3%; MIC (Escherichia coli [27]): 0.5 µg/mL (≈ 1.04 µM)
CNc1cc(F)cc2c1[nH]c1nc(Oc3cnc(C)nc3)nc(N3CC(=C(F)CN)C3)c12 | > 40 |  |  | 0.125 (≈ 0.285 µM) | 3.2 |  | 0.015 (≈ 0.0342 µM) | 0.06 (≈ 0.137 µM) |  | > 16 | 0.25 (≈ 0.57 µM) |  | MIC (Staphylococcus aureus [29]): 0.015 µg/mL (≈ 0.0342 µM); MIC [30]: 0.015 µg/mL (≈ 0.0342 µM)
CCC(CO)=C1CN(c2nc(Oc3cnc(C)nc3)nc3[nH]c4c(NC)cc(F)c(F)c4c23)C1 |  | 6.5 | 517 | < 0.03 |  | 141 | < 0.03 | 32 (≈ 68.5 µM) | 68.4 | > 8 | 0.25 (≈ 0.535 µM) | 8.3 | 
